Measured values from ChEMBL document CHEMBL1125199, “Comparison of azabicyclic esters and oxadiazoles as ligands for the muscarinic receptor” (J Med Chem, 1991).

What was measured:
[1] = biological target: Muscarinic acetylcholine receptor; test: The compound was tested in vitro for central muscarinic acetylcholine receptor affinity to displace [3H]oxotremorine-M from rat cerebral cortex; Value ranges from 41-48; format: tissue-based
[2] = biological target: T1, Muscarinic acetylcholine receptor (Rattus norvegicus) (UniProt P08482+P08483+P08485+P08911+P10980); test: Relative binding of QNB and OXO-M to muscarininc receptors (ratio of IC50); format: protein assay
How it was run: (§1)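 Ratio of IC50 for [3H]QNB displacement to IC50 for [3H]OXO-M displacement in rat cerebral cortex membranes. [3H]QNB at 0.27 nM; [3H]OXO-M at 2 nM with 2 mM MgCl2. Both incubated at 37 °C for 30 min in 50 mM Tris pH 7.7.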

[3] = biological target: Muscarinic acetylcholine receptor; test: The compound was tested in vitro for central muscarinic acetylcholine receptor affinity to displace [3H]quinuclidinyl benzilate from rat cerebral cortex; Value ranges from 2300-2600; format: tissue-based
Mus musculus [4] = test: Dose administered perorally which causes a fall of 3 degrees C in mean rectal temperature in group of 5 mice; format: functional
How it was run: (§2)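 Male CDI mice, 25–32 g, housed singly; rectal temperature read by thermocouple probe at 2.5 cm depth, three baseline readings at 20–30 min intervals, then every 15 min after dosing. ED3 read graphically as the dose giving a 3 °C fall in mean rectal temperature, groups of five; 95% confidence intervals given.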

Mus musculus [5] = test: Dose administered subcutaneously which causes a fall of 3 degrees C in mean rectal temperature in group of 5 mice; format: functional; how it was run: as §2
[6] = biological target: Muscarinic acetylcholine receptor; test: The compound was tested in vitro for central muscarinic acetylcholine receptor affinity to displace [3H]oxotremorine-M from rat cerebral cortex; Value ranges from 14-27; format: tissue-based
[7] = biological target: Muscarinic acetylcholine receptor; test: The compound was tested in vitro for central muscarinic acetylcholine receptor affinity to displace [3H]quinuclidinyl benzilate from rat cerebral cortex; Value ranges from 6200-6700; format: tissue-based
[8] = biological target: Muscarinic acetylcholine receptor; test: The compound was tested in vitro for central muscarinic acetylcholine receptor affinity to displace [3H]oxotremorine-M from rat cerebral cortex; Value ranges from 650-1900; format: tissue-based
[9] = biological target: Muscarinic acetylcholine receptor; test: The compound was tested in vitro for central muscarinic acetylcholine receptor affinity to displace [3H]quinuclidinyl benzilate from rat cerebral cortex; Value ranges from 8000-17000; format: tissue-based
[10] = biological target: T1, Muscarinic acetylcholine receptor (Rattus norvegicus); test: It is the ratio of IC50 (QNB) to that of IC50 (OXO-M); format: protein assay; how it was run: as §1
[11] = biological target: Muscarinic acetylcholine receptor; test: The compound was tested in vitro for central muscarinic acetylcholine receptor affinity to displace [3H]oxotremorine-M from rat cerebral cortex; Value ranges from 100-150; format: tissue-based
[12] = biological target: Muscarinic acetylcholine receptor; test: The compound was tested in vitro for central muscarinic acetylcholine receptor affinity to displace [3H]quinuclidinyl benzilate from rat cerebral cortex; Value ranges from 3900-5800; format: tissue-based
[13] = biological target: Muscarinic acetylcholine receptor; test: The compound was tested in vitro for central muscarinic acetylcholine receptor affinity to displace [3H]oxotremorine-M from rat cerebral cortex; Value ranges from 93-190; format: tissue-based
[14] = biological target: Muscarinic acetylcholine receptor; test: The compound was tested in vitro for central muscarinic acetylcholine receptor affinity to displace [3H]quinuclidinyl benzilate from rat cerebral cortex; Value ranges from 14000-38000; format: tissue-based
[15] = biological target: Muscarinic acetylcholine receptor; test: The compound was tested in vitro for central muscarinic acetylcholine receptor affinity to displace [3H]quinuclidinyl benzilate from rat cerebral cortex; Value ranges from 15000-45000; format: tissue-based
[16] = biological target: Muscarinic acetylcholine receptor; test: The compound was tested in vitro for central muscarinic acetylcholine receptor affinity to displace [3H]oxotremorine-M from rat cerebral cortex; Value ranges from 73-120; format: tissue-based
[17] = biological target: Muscarinic acetylcholine receptor; test: The compound was tested in vitro for central muscarinic acetylcholine receptor affinity to displace [3H]oxotremorine-M from rat cerebral cortex; Value ranges from 1000-1900; format: tissue-based
[18] = biological target: Muscarinic acetylcholine receptor; test: The compound was tested in vitro for central muscarinic acetylcholine receptor affinity to displace [3H]quinuclidinyl benzilate from rat cerebral cortex; Value ranges from 60000-65000; format: tissue-based
[19] = biological target: Muscarinic acetylcholine receptor; test: The compound was tested in vitro for central muscarinic acetylcholine receptor affinity to displace [3H]oxotremorine-M from rat cerebral cortex; Value ranges from 75-80; format: tissue-based
[20] = biological target: Muscarinic acetylcholine receptor; test: The compound was tested in vitro for central muscarinic acetylcholine receptor affinity to displace [3H]quinuclidinyl benzilate from rat cerebral cortex; Value ranges from 11000-14000; format: tissue-based
[21] = biological target: Muscarinic acetylcholine receptor; test: The compound was tested in vitro for central muscarinic acetylcholine receptor affinity to displace [3H]quinuclidinyl benzilate from rat cerebral cortex; Value ranges from 1300-2300; format: tissue-based
[22] = biological target: Muscarinic acetylcholine receptor; test: The compound was tested for muscarinic acetylcholine receptor affinity to displace [3H]oxotremorine-M from rat cerebral cortex; Value ranges from 250-280; format: tissue-based
[23] = biological target: Muscarinic acetylcholine receptor; test: The compound was tested in vitro for central muscarinic acetylcholine receptor affinity to displace [3H]quinuclidinyl benzilate from rat cerebral cortex; Value ranges from 16000-36000; format: tissue-based
[24] = biological target: Muscarinic acetylcholine receptor; test: The compound was tested in vitro for central muscarinic acetylcholine receptor affinity to displace [3H]oxotremorine-M from rat cerebral cortex; Value ranges from 440-600; format: tissue-based
[25] = biological target: Muscarinic acetylcholine receptor; test: The compound was tested in vitro for central muscarinic acetylcholine receptor affinity to displace [3H]oxotremorine-M from rat cerebral cortex; Value ranges from 93-280; format: tissue-based
[26] = biological target: Muscarinic acetylcholine receptor; test: The compound was tested in vitro for central muscarinic acetylcholine receptor affinity to displace [3H]quinuclidinyl benzilate from rat cerebral cortex; Value ranges from 48000-100000; format: tissue-based
[27] = biological target: Muscarinic acetylcholine receptor; test: The compound was tested in vitro for central muscarinic acetylcholine receptor affinity to displace [3H]quinuclidinyl benzilate from rat cerebral cortex; Value ranges from 1800-3000; format: tissue-based
[28] = biological target: Muscarinic acetylcholine receptor; test: The compound was tested in vitro for central muscarinic acetylcholine receptor affinity to displace [3H]oxotremorine-M from rat cerebral cortex; Value ranges from 25-31; format: tissue-based
[29] = biological target: Muscarinic acetylcholine receptor; test: The compound was tested in vitro for central muscarinic acetylcholine receptor affinity to displace [3H]oxotremorine-M from rat cerebral cortex; Value ranges from 950-1000; format: tissue-based
[30] = biological target: Muscarinic acetylcholine receptor; test: The compound was tested in vitro for central muscarinic acetylcholine receptor affinity to displace [3H]quinuclidinyl benzilate from rat cerebral cortex; Value ranges from 15000-25000; format: tissue-based
Mus musculus [31] = test: Dose administered subcutaneously which causes a fall of 3 degrees C in mean rectal temperature in group of 5 mice.; format: functional; how it was run: as §2
[32] = biological target: Muscarinic acetylcholine receptor; test: The compound was tested in vitro for central Muscarinic acetylcholine receptor affinity to displace [3H]quinuclidinyl benzilate from rat cerebral cortex; Value ranges from […]; format: tissue-based
[33] = biological target: Muscarinic acetylcholine receptor; test: The compound was tested in vitro for central Muscarinic acetylcholine receptor affinity to displace [3H]oxotremorine-M from rat cerebral cortex; Value ranges from 12-18; format: tissue-based
[34] = It is the ratio of IC50(QNB) to that of IC50(OXO-M); how it was run: as §1
[35] = biological target: Muscarinic acetylcholine receptor; test: The compound was tested in vitro for central muscarinic acetylcholine receptor affinity to displace [3H]oxotremorine-M from rat cerebral cortex; Value ranges from 34-52; format: tissue-based
[36] = biological target: Muscarinic acetylcholine receptor; test: The compound was tested in vitro for central muscarinic acetylcholine receptor affinity to displace [3H]quinuclidinyl benzilate from rat cerebral cortex; Value ranges from 8000-11000; format: tissue-based
[37] = biological target: Muscarinic acetylcholine receptor; test: The compound was tested in vitro for central muscarinic acetylcholine receptor affinity to displace [3H]oxotremorine-M from rat cerebral cortex; Value ranges from 1.6-3.9; format: tissue-based
[38] = biological target: Muscarinic acetylcholine receptor; test: The compound was tested in vitro for central muscarinic acetylcholine receptor affinity to displace [3H]quinuclidinyl benzilate from rat cerebral cortex; Value ranges from 930-1100; format: tissue-based
[39] = biological target: Muscarinic acetylcholine receptor; test: The compound was tested in vitro for central muscarinic acetylcholine receptor affinity to displace [3H]oxotremorine-M from rat cerebral cortex; Value ranges from 78-200; format: tissue-based
[40] = biological target: Muscarinic acetylcholine receptor; test: The compound was tested in vitro for central muscarinic acetylcholine receptor affinity to displace [3H]quinuclidinyl benzilate from rat cerebral cortex; Value ranges from 23000-38000; format: tissue-based
[41] = biological target: Muscarinic acetylcholine receptor; test: The compound was tested in vitro for central muscarinic acetylcholine receptor affinity to displace [3H]oxotremorine-M from rat cerebral cortex; Value ranges from 190-280; format: tissue-based
[42] = biological target: Muscarinic acetylcholine receptor; test: The compound was tested in vitro for central muscarinic acetylcholine receptor affinity to displace [3H]quinuclidinyl benzilate from rat cerebral cortex; Value ranges from 44000-60000; format: tissue-based
[43] = biological target: Muscarinic acetylcholine receptor; test: The compound was tested in vitro for central muscarinic acetylcholine receptor affinity to displace [3H]quinuclidinyl benzilate from rat cerebral cortex; Value ranges from 1700-2000; format: tissue-based
[44] = biological target: Muscarinic acetylcholine receptor; test: The compound was tested in vitro for central muscarinic acetylcholine receptor affinity to displace [3H]oxotremorine-M from rat cerebral cortex; Value ranges from 6-29; format: tissue-based
[45] = biological target: Muscarinic acetylcholine receptor; test: The compound was tested in vitro for central muscarinic acetylcholine receptor affinity to displace [3H]oxotremorine-M from rat cerebral cortex; Value ranges from 200-340; format: tissue-based
[46] = biological target: Muscarinic acetylcholine receptor; test: The compound was tested in vitro for central muscarinic acetylcholine receptor affinity to displace [3H]quinuclidinyl benzilate from rat cerebral cortex; Value ranges from 2800-6300; format: tissue-based
[47] = biological target: Muscarinic acetylcholine receptor; test: The compound was tested in vitro for central muscarinic acetylcholine receptor affinity to displace [3H]oxotremorine-M from rat cerebral cortex; Value ranges from 36-85; format: tissue-based
[48] = biological target: Muscarinic acetylcholine receptor; test: The compound was tested in vitro for central muscarinic acetylcholine receptor affinity to displace [3H]quinuclidinyl benzilate from rat cerebral cortex; Value ranges from 29000-33000; format: tissue-based

Cc1noc([C@@H]2CN3CCC[C@@H]2C3)n1
IC50 [1]: 44 nM
Ratio [2]: 55
IC50 [3]: 2400 nM

COC(=O)C12CCCN(CC1)C2 (stereo unspecified)
ED3 (Mus musculus [4]): >0.3 mg/kg
ED3 (Mus musculus [5]): 0.078 mg/kg
IC50 [6]: 19 nM
IC50 [7]: 6400 nM
Ratio [2]: 340

Cc1nc(C2CN3CCC2CC3)no1 (stereo unspecified)
IC50 [8]: 1100 nM
IC50 [9]: 12000 nM
Ratio [10]: 10

COC(=O)[C@@H]1C[C@H]2CCCN(C2)C1
IC50 [11]: 130 nM
Ratio [2]: 37
IC50 [12]: 4800 nM

Cc1noc(C23CCN(CC2)C3)n1
IC50 [13]: 130 nM
IC50 [14]: 23000 nM
Ratio [2]: 170

Cc1nc([C@@H]2CN3CC[C@@H]2C3)no1
IC50 [15]: 27000 nM
IC50 [16]: 92 nM
Ratio [2]: 290

COC(=O)[C@@H]1C[N@@]2CCC[C@@H]1C2
IC50 [17]: 1400 nM
IC50 [18]: 62000 nM
Ratio [10]: 46

COC(=O)[C@@H]1C[C@H]2CCN(C2)C1
IC50 [19]: 77 nM
IC50 [20]: 12000 nM
Ratio [2]: 160

Cc1noc([C@@H]2C[C@H]3CCCN(C3)C2)n1
IC50 [21]: 1730 nM
IC50 [22]: 260 nM
Ratio [2]: 7

COC(=O)C1CN2CCC1CC2 (stereo unspecified)
IC50 [23]: 25000 nM
IC50 [24]: 520 nM
Ratio [2]: 49

Cc1nnc(C23CCN(CC2)C3)o1
IC50 [25]: 180 nM
IC50 [26]: 70000 nM
Ratio [10]: 380

Cc1noc([C@@H]2C[C@H]3CCN(C3)C2)n1
IC50 [27]: 2400 nM
IC50 [28]: 28 nM
Ratio [2]: 84

Cc1nnc(C2CN3CCC2CC3)o1 (stereo unspecified)
IC50 [29]: 980 nM
IC50 [30]: 19000 nM
Ratio [10]: 20

Cc1noc(C23CCCN(CC2)C3)n1 (stereo unspecified)
ED3 (Mus musculus [4]): 0.018 mg/kg
ED3 (Mus musculus [31]): 0.0029 mg/kg
IC50 [32]: 3500 nM
IC50 [33]: 15 nM
Ratio [34]: 230

Cc1nnc(C23CCCN(CC2)C3)o1 (stereo unspecified)
IC50 [35]: 42 nM
IC50 [36]: 9400 nM
Ratio [10]: 220

Cc1noc([C@@H]2CN3CC[C@@H]2C3)n1
ED3 (Mus musculus [4]): 0.0011 mg/kg
ED3 (Mus musculus [5]): 0.0005 mg/kg
IC50 [37]: 2.8 nM
IC50 [38]: 1000 nM
Ratio [2]: 360

Cc1nnc([C@@H]2CN3CC[C@@H]2C3)o1
IC50 [39]: 120 nM
Ratio [10]: 240
IC50 [40]: 29000 nM

COC(=O)[C@@H]1CN2CC[C@@H]1C2
ED3 (Mus musculus [4]): >10 mg/kg
ED3 (Mus musculus [5]): 0.41 mg/kg
IC50 [41]: 230 nM
IC50 [42]: 51000 nM
Ratio [2]: 220

Cc1noc(C2CN3CCC2CC3)n1 (stereo unspecified)
IC50 [43]: 1800 nM
IC50 [44]: 14 nM
Ratio [2]: 130

Cc1nc(C23CCCN(CC2)C3)no1 (stereo unspecified)
IC50 [45]: 260 nM
IC50 [46]: 4200 nM
Ratio [10]: 16

COC(=O)C12CCN(CC1)C2
IC50 [47]: 48 nM
Ratio [10]: 650
IC50 [48]: 31000 nM
